These results are taken from ChEMBL document CHEMBL1137012, “Structural optimization and biological evaluation of 2-substituted 5-hydroxyindole-3-carboxylates as potent inhibitors of human 5-lipoxygenase” (J Med Chem, 2009).

Assay [1] deals with Rattus norvegicus. The assay can be described thus: Antiinflammatory activity against lambda carrageenan-induced pleurisy in Wistar Han rat assessed as reduction in LTB4 level at 10 mg/kg, ip administered 30 mins before carrageenan challenge measured after 4 hrs by EIA. The format is functional. The arrangement: scale not given: the % may be the effect or the level left. The note with it: route intraperitoneal. Summed up: (§1)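 Male Wistar Han rats (220-230 g; n = 10 per group) received compound ip, or vehicle (DMSO 4%), 30 min before intrapleural λ-carrageenan under anaesthesia. After 4 h, exudate was collected and its volume measured. Leukocytes were counted by light microscopy after trypan blue staining. LTB4 was measured by EIA (ng/rat). Data are mean ± SE.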

Assay [2] concerns Rattus norvegicus. The assay can be described thus: Antiinflammatory activity against lambda carrageenan-induced pleurisy in Wistar Han rat assessed as reduction in exudate volume at 10 mg/kg, ip administered 30 mins before carrageenan challenge measured after 4 hrs by trypan blue staining. The format is functional. To be noted: route intraperitoneal. Also noted: scale not given: the % may be the effect or the level left. Put shortly: as §1

For assay [3], the system named is Rattus norvegicus. The assay can be described thus: Antiinflammatory activity against lambda carrageenan-induced pleurisy in Wistar Han rat assessed as reduction in cellular infiltration at 10 mg/kg, ip administered 30 mins before carrageenan challenge measured after 4 hrs by trypan blue staining. The class given is functional. Also noted: scale not given: the % may be the effect or the level left. The note with it: route intraperitoneal. Put shortly:
as §1

Assay [4] relates to Neutrophil. The assay can be described thus: Inhibition of […]-induced translocation of 5-lipoxygenase from cytosol to perinuclear region in human neutrophils at 0.1 uM to 10 uM by Western blot. The format is functional, cell-based.
Assay [5] concerns Rattus norvegicus. The assay can be described thus: Antiinflammatory activity against lambda carrageenan-induced pleurisy in Wistar Han rat assessed as reduction in inflammatory cell number at 4 mg/kg, ip administered 30 mins before carrageenan challenge measured after 4 hrs by trypan blue staining. To be noted: route intraperitoneal. The class given is functional. The arrangement: scale not given: the % may be the effect or the level left. Put shortly:
as §1

Assay [6] has as its system Rattus norvegicus. The assay can be described thus: Antiinflammatory activity against lambda carrageenan-induced pleurisy in Wistar Han rat assessed as reduction in exudate volume at 4 mg/kg, ip administered 30 mins before carrageenan challenge measured after 4 hrs by trypan blue staining. The format is functional. The arrangement: scale not given: the % may be the effect or the level left. To be noted: route intraperitoneal. Put shortly: as §1

For assay [7], the system named is Rattus norvegicus. The assay can be described thus: Antiinflammatory activity against lambda carrageenan-induced pleurisy in Wistar Han rat assessed as reduction in LTB4 levels at 4 mg/kg, ip before carrageenan challenge measured after 4 hrs by EIA. The format is functional. Also noted: scale not given: the % may be the effect or the level left. To be noted: route intraperitoneal. Summed up: as §1

Assay [8] concerns Neutrophil. The assay can be described thus: Inhibition of […]-induced translocation of 5-lipoxygenase from cytosol to perinuclear region in human neutrophils at 100 uM by Western blotblot. The class given is functional, cell-based.

The source made the active and inactive calls. The calls are words filed in the database; no cut-off is given here.

Regarding `CC(c1cc2ccccc2s1)N(O)C(N)=O` (stereo not drawn) [ZILEUTON], the Activity is listed as 66% with Rattus norvegicus [1], 77% in the assay on Rattus norvegicus [2] and 41% in the assay on Rattus norvegicus [3].
As for `CC(C)c1ccc2c(c1)c(SC(C)(C)C)c(CC(C)(C)C(=O)O)n2Cc1ccc(Cl)cc1`, the result with Neutrophil [4] was inactive.
In the case of `CCOC(=O)c1c(Cc2cccc(Cl)c2)[nH]c2c1cc(O)c1ccccc12`, the Activity was 40% in the assay with Rattus norvegicus [5], 77% in the assay on Rattus norvegicus [6] and 49% in the assay on Rattus norvegicus [7]. Moreover, the outcome in the assay with Neutrophil [8] was inactive.
